Screens (PubChem BioAssay)
Sampled rows, rich in hits. Any-hit rate of the full collection: about 2.8%.
Rad51 HR inh: blocks human Rad51 in homologous recombination; inhibition, % at 10 µM; Q06609; 0.085% of 200,000 active; hRad51 DNA strand exchange, fluorescence dequenching;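 active means inhibition above 40% at the single screening dose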;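 further: 0% = DMSO control wells and 100% = blanks with heterologous ssDNA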
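Material: hRad51 filaments on single-stranded DNA; Reagent: Donor/quencher-labelled 47-bp dsDNA substrate; Compound: 10 µM final, single point; Schedule: 37 °C 15-min filament assembly, 30-min compound preincubation, 15-min exchange; Technique: FRET fluorescence, excitation 485 nm, emission 520 nm; Benchmarks: control wells and blank wells on each plate.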
Measles CPE: protection of cells from measles virus; Measles virus-infected cells, CPE protection, absorbance; protection (pct of control), % at 4 µM; 1.5% of 140,000 active; in the data active means protection mostly above about 24%, no sharp cut-off; inactive means mostly below about 26%
NPY-Y2 PAM-ag: human NPY-Y2 potentiation or agonism, primary screen. cells expressing NPY-Y2, potentiator/agonist read-out. activation, % at 3.6 µM. 0.45% of 220,000 active. AID 1359; in the data active means activation above about 27%;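 further: cells stimulated with NPY near EC25 plus isoproterenol at EC100; 0% = vehicle plus submaximal agonist and 100% = vehicle plus saturating agonist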
NPY-Y1 PAM-ag: potentiates or activates human NPY-Y1 receptor; P25929; NPY-Y1 expressing cells, potentiator/agonist activation; activation, % at 3.6 µM; 0.37% of 220,000 active; AID 1304; in the data active means activation above about 33%, passing the limit was not always enough;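 further: cells stimulated with NPY at EC10 then isoproterenol at EC100; 0% = low agonist plus stimulus and 100% = saturating agonist plus stimulus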
Target sequence (P25929 whole entry, looked up): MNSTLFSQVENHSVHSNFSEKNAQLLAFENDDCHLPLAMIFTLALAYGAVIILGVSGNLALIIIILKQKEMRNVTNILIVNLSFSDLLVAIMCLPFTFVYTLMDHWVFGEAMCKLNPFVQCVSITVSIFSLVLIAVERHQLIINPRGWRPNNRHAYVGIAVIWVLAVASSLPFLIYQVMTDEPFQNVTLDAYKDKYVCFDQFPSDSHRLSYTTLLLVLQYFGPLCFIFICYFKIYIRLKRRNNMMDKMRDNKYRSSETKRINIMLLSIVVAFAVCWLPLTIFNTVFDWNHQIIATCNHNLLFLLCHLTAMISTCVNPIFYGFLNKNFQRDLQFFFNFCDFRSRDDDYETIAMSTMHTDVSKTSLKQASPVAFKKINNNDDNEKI
NPY-Y1 antag: blocks the human neuropeptide Y Y1 receptor | HEK293-CNG Y1 cells, membrane potential fluorescence; NPY at EC95, then isoproterenol | inhibition, % at 3.6 µM | 1% of 200,000 active | AID 1040;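 active means inhibition above the campaign mean inhibition of all tested compounds plus 3 SD, cut at about 20% in these data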;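 further: 0% = DMSO wells given NPY plus isoproterenol and 100% = isoproterenol alone without NPY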
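System: HEK293 cells with Y1 receptor plus CNG channel / Probe or stimulus: NPY 25 nM then isoproterenol 1 µM plus Ro 20-1724 25 µM / Compound: one concentration, 3.6 µM, in 0.4% DMSO / Schedule: compound incubation 1 h at room temperature, readout 45 min post-stimulation / Measured by: membrane potential fluorescence / Read-out: % inhibition of NPY effect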
NPY Y2 blocker: NPY-Y2 (human) receptor antagonism | NPY-Y2 expressing cells, antagonist mode | inhibition, % at 2.7 µM | 0.99% of 140,000 active | AID 793; in the data active means inhibition above about 17%;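 further: 0% = vehicle with agonist challenge and 100% = reference antagonist with challenge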
Numbers without * were called inactive; . = not tested or not shown.

SMILES	Rad51 HR inh	Measles CPE	NPY-Y2 PAM-ag	NPY-Y1 PAM-ag	NPY-Y1 antag	NPY Y2 blocker
O=C(NCCc1ccccc1)C1CCCN(S(=O)(=O)c2cnc[nH]2)C1 (centres undefined)	3	8	73*	-16	1	0
Cc1ccc(S(=O)(=O)N2CCN(CCO)CC2)cc1-c1nnc2c3ccccc3c(C)nn12	-2	.	-28	-40	11	57*
Cc1ccc(CCNC(=O)C2CCC(=O)N2C(C)C)cc1 (centres undefined)	-2	7	4	11	-1	7
COC(=O)c1cccc(NC(=O)C(C)(C)C)c1	8	.	-2	8	.	.
CC(=O)c1ccc(OCCOc2ccc(Cl)c3cccnc23)cc1	13	.	-11	7	-5	.
CCC(C)NCCOCCSc1ccc(Cl)cc1 (centres undefined)	-11	52*	6	-1	3	2
Cc1ccc(S(=O)(=O)/C(C#N)=C/c2c(N3CCCCC3)nc3ccccn3c2=O)cc1	15	.	-12	30	.	.
CCCCCNC(=O)CCc1ccccc1	3	53*	3	0	0	-2
O/N=C/c1cc(Br)ccc1OCc1ccc(F)cc1	-3	.	-2	-15	16	18*
CC(C)CN1CCN(Cc2cccn2-c2ccccn2)CC1CCO (centres undefined)	7	.	-16	4	10	.
COc1ccc(-n2cc(C(=O)c3cc4ccccc4oc3=O)c(C(C)=O)n2)cc1	1	10	-15	-8	-1	-2
CCOC(=O)CN(c1ccccn1)S(=O)(=O)c1ccccc1	-1	35*	-12	10	-4	-1
O=C(Cn1cnc2c(oc3ccccc32)c1=O)NCC1CCCO1 (centres undefined)	-2	27*	1	-14	1	2
O=C(Cc1ccc(Cl)c(Cl)c1)Nc1ccc2[nH]c(=O)[nH]c2c1	2	.	-2	0	7	.
CC(=O)CCN1CCOCC1	4	94*	8	10	-2	1
Cc1ccc(-n2ncc3c(SCc4ccccc4)ncnc32)cc1	-11	35*	7	-7	2	3
Cc1noc(C)c1COC(=O)CNC(=O)c1ccc(Cl)cc1	3	.	3	-10	-5	.
O=C(c1ccco1)N1CCN(CCCCOc2cccc3ccccc23)CC1	.	27*	-1	-27	11	8
COc1ccc(N2CC(C(=O)Nc3ccccc3C(=O)NCc3ccco3)CC2=O)cc1 (centres undefined)	-8	35*	1	-5	-7	1
CCCn1c(N)c(C(=S)NC(=O)C2CC2)c(=O)n(C)c1=O	.	12	-9	-22	2	4
CC(NC(=O)c1ccc([N+](=O)[O-])cc1[N+](=O)[O-])c1ccc(-c2ccccc2)cc1 (centres undefined)	15	40*	-12	-14	1	2
COc1ccc(C(=O)/C=C/c2ccc(O)cc2)c(O)c1CC=C(C)C	-5	25*	-3	-21	3	0
Cc1ccc(NC(=O)Cc2cc(C(=O)O)c3ccccc3n2)c(C)c1	-98	.	80*	78*	-16	.
CCC(C)(C)n1nnnc1CN(Cc1cccs1)Cc1cc2cc(OC)ccc2[nH]c1=O	-4	37*	.	.	.	.
CCn1nnc(-c2ccccc2NC(=O)c2cccc(-n3cnnn3)c2)n1	-8	6	-4	-11	8	2
SMILES	Rad51 HR inh	Measles CPE	NPY-Y2 PAM-ag	NPY-Y1 PAM-ag	NPY-Y1 antag	NPY Y2 blocker
CCOC(=O)C1CCCN(S(=O)(=O)c2cccs2)C1 (centres undefined)	-7	29*	6	-28	0	3
O=C(COC(=O)C12CC3CC(CC(C3)C1)C2)NCCc1ccccc1	0	43*	4	-14	-2	1
Cc1ccc(C)c(OCC(O)CN2CCCCC2C)c1 (centres undefined)	2	4	80*	101*	-10	2
O=C(NC(=S)Nc1ccc2oc(=O)ccc2c1)c1cc2ccccc2o1	17	.	-23	-5	.	.
CCOC(=O)N1CCN(c2c(NCc3ccccc3Cl)c(=O)c2=O)CC1	.	.	5	-8	.	.
CN1CCN(c2ccc(NC(=O)c3ccc(-c4ccc(Br)cc4)o3)cc2)CC1	25	.	32*	41*	0	.
Cc1cc2oc(=O)cc(Cn3ncc(Cl)c(Cl)c3=O)c2cc1Cl	.	.	2	-3	-1	.
FC(F)(F)c1cccc(N2CCc3cn[nH]c32)c1	1	39*	6	-32	-4	0
CN(C)S(=O)(=O)Oc1cccc(C(=O)Nc2ccccc2Cl)c1	1	22	6	-7	-2	2
Nc1c(NC2CCCCC2)c2ccccc2oc1=O	7	24	-10	-4	1	3
O=C(CNC(=S)N(CCCN1CCOCC1)Cc1cccs1)N1CCCC1	-14	.	-8	8	5	.
COc1cccc(NC(=O)CN(C)C(=O)COc2ccc3ccccc3c2)c1	-5	7	-7	-19	16	10
O=C(NCc1cccnc1)C(=O)NCC1CCCO1 (centres undefined)	2	.	-4	3	2	.
Cc1ccc(Cn2ccc(NC(=O)c3nc4ncccn4n3)n2)cc1	6	39*	5	-20	-1	-1
Cc1nnc(N2CCN(C)CC2)c2nn(-c3ccc(Cl)cc3)c(C)c12	.	.	-19	-48	17	10
Cc1noc(C)c1CSc1nc2ccccc2c(=O)n1-c1ccccc1	0	13	-6	-19	24*	18*
O=C(NC1CCCCC1)C(c1ccccc1)N(Cc1ccco1)C(=O)Cn1cnc2ccccc21 (centres undefined)	0	23	-97	-130	78*	55*
Cc1cc[n+](-c2nc([O-])sc2/C=N/Nc2ccc([N+](=O)[O-])cc2)cc1	3	49*	-12	0	-4	2
COc1ccc2c(C(=O)CN3CCN(c4ccccc4)CC3)c[nH]c2c1	-8	28*	-10	-10	4	2
CCN1/C(=C/c2ccc3cc(C)ccc3[n+]2CC)Sc2ccccc21	-215	1	4	-95	18	9
CN(C)N=Nc1nc2c(c(=O)n(C)c(=O)n2C)n1C	16	.	6	-9	.	.
CCc1ccc(NC(=O)COC(=O)CN2C(=O)COc3ccccc32)cc1	22	3	-12	5	0	1
COc1cc(OC)c(-c2nc3c[n+](CC(=O)c4ccccc4)ccc3n2C)cc1OC	0	38*	21	-2	0	2
C/C(CCc1ccc2c(c1)OCO2)=N\NC(=O)c1ccccc1Br	-4	.	-6	-9	6	.
C=CCn1c2ccccc2n2nc(C)c(=O)nc12	3	38*	-4	4	5	2
C=CCNC(=O)c1onc(CSc2cc(C)ccc2C)c1C(=O)O	3	34*	-29	-22	2	8
